Key:
Assay type in all cases: functional, cell-based
[1] = system: P388; assay: Cytotoxicity against mouse P388 cells assessed as growth inhibition after 72 hrs by MTT assay; conditions: P388, 72 h
How it was run: (§1)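 MTT read-out of cell growth, method as in an earlier report. IC50 is the concentration giving 50% inhibition of cell growth. Etoposide and cisplatin were run as positive controls.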

[2] = system: MCF7; assay: Cytotoxicity against human MCF7 cells assessed as growth inhibition after 72 hrs by MTT assay; conditions: MCF7, 72 h; how it was run: as §1
[3] = Cytotoxicity against human HONE1 cells assessed as growth inhibition after 72 hrs by MTT assay; conditions: HONE1, 72 h; how it was run: as §1
[4] = system: HT-29; assay: Cytotoxicity against human HT-29 cells assessed as growth inhibition after 72 hrs by MTT assay; conditions: HT-29, 72 h; how it was run: as §1

## CC1=CCC[C@H]2[C@@]1(C)[C@@H](OC(=O)c1cccnc1)[C@H](OC(=O)c1ccccc1)[C@]1(C)O[C@]3(COC(=O)C3)C[C@H](OC(=O)c3cccnc3)[C@]21C
[1]
  IC50: 5.8 µM
[2]
  IC50: 5.7 µM
[3]
  IC50: 3.5 µM
[4]
  IC50: 4.7 µM

## COc1cc([C@@H]2c3cc4c(cc3[C@@H](O[C@@H]3O[C@@H]5CO[C@@H](C)O[C@H]5[C@H](O)[C@H]3O)[C@H]3COC(=O)[C@H]23)OCO4)cc(OC)c1O [ETOPOSIDE]
[1]
  IC50: 1.3 µM
[2]
  IC50: 2.2 µM
[3]
  IC50: 1.2 µM
[4]
  IC50: 2 µM

## CC1=CCC[C@H]2[C@@]1(C)[C@@H](OC(=O)c1ccccc1)[C@H](OC(=O)C(O)C(C)C)[C@](C)(O)[C@]2(C)/C=C/C1=CC(=O)OC1 (stereo partly specified)
[1]
  IC50: 7.1 µM
[2]
  IC50: 7.7 µM
[3]
  IC50: 3.9 µM
[4]
  IC50: 6.4 µM

## CC(=O)O[C@H]1[C@H](OC(C)=O)[C@]2(C)O[C@]3(COC(=O)C3)C[C@H](OC(=O)c3ccccc3)[C@]2(C)[C@H]2CCC=C(C)[C@]12C
[1]
  IC50: 5.2 µM
[2]
  IC50: 6 µM
[3]
  IC50: 4.2 µM
[4]
  IC50: 4.1 µM

From ChEMBL document CHEMBL3774334, “New cytotoxic neo-clerodane diterpenoids from Scutellaria strigillosa” (Bioorg Med Chem Lett, 2016)
